High-throughput results (PubChem)
Shown are actives, neighbours in structure and some others; about 1.5% of the full set was active somewhere.
APJ ag: APJ receptor agonism | P35414 | CHO-K1 APJ PathHunter beta-arrestin, luminescence; 0% DMSO wells, 100% apelin | activation, % at 20 µM | 0.11% of 330,000 active;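 active = activation more than six SD over the plate average, tested at 20 µM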;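 note: 0% = DMSO alone and 100% = apelin-13 at 10 nM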
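Test system: CHO-K1 APJ beta-arrestin complementation cell line. Amount: cell density 1000 per well. Controls: DMSO negative, 10 nM Apelin-13 positive. Signal: luminescent beta-gal fragment complementation, chemiluminescent substrate. Read-out basis: agonist-driven arrestin binding to APJ. Timing: compound stimulation 90 min at 25 °C, detection 60 min.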
EBI2 block: EBI2 (human) antagonism | P32249 | EBI2 beta-arrestin recruitment, luminescence, 7a,25-OHC stimulated | inhibition, % at 5 µM | 0.81% of 360,000 active | AID 651636; in the data active = inhibition above about 38%;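 note: enzyme fragment complementation signal reports receptor beta-arrestin coupling in cells; 0% = agonist plus DMSO wells and 100% = wells without agonist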
Target sequence (P32249 whole entry, looked up, the tested form may be a part): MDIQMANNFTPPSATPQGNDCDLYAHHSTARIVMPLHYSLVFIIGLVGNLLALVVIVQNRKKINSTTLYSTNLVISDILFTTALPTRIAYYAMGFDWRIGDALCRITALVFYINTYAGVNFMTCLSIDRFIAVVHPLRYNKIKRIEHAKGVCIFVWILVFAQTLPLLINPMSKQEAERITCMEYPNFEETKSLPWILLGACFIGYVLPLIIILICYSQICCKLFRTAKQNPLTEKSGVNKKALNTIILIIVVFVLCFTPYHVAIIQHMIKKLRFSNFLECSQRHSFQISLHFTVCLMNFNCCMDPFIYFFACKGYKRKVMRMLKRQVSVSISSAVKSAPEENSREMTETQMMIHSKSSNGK
CCR6 antag: blocks CCL20-driven beta-arrestin recruitment at human CCR6; 0.49% of 340,000 active; P51684; CHO-K1 CCR6 PathHunter beta-arrestin, luminescence, CCL20-stimulated; AID 493098; inhibition, % at 20 µM;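 active = compounds whose inhibition of the agonist-driven luminescence signal at 20 µM reaches about 50%, limit read from the data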;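 note: cells stimulated with CCL20 at 14 nM final; plate controls were DMSO with CCL20 for no effect and DMSO without agonist for full effect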
CXCR6 inh: inhibitors of human CXCR6 receptor; inhibition, % at 20 µM; 0.36% of 360,000 active; AID 602244; CHO-K1 PathHunter CXCR6 beta-arrestin, luminescence; O00574; in the data active = inhibition above about 34%, passing the limit was not always enough;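 note: antagonist mode with CXCL16 agonist at 10 nM final; 0% = 10 nM CXCL16 with DMSO and 100% = unstimulated wells without agonist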
APJ antagonist: blocks the human apelin receptor APJ; 0.32% of 330,000 active; inhibition, % at 20 µM; CHO-K1 APJ beta-arrestin complementation, luminescence;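 active = inhibition above about 40% at 20 µM, limit read from the data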;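 note: cells challenged with 10 nM apelin-13 agonist together with compound; plate controls were apelin-13 plus DMSO wells for no effect and DMSO wells lacking apelin-13 for full effect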
The depositor's hits bear a star.

`Cc1ccc(OCC(=O)NNC(=O)C2CCN(c3ncnc4sc(C)c(C)c34)CC2)cc1` gave APJ ag 4, EBI2 block 44, CCR6 antag 1, CXCR6 inh -16 and APJ antagonist 12.
`Cc1cc(NCCCn2ccnc2)n2ncc(-c3ccc(Cl)cc3)c2n1` gave APJ ag 2, EBI2 block 45*, CCR6 antag -4, CXCR6 inh -6 and APJ antagonist -11.
For CNC1=C(N(C(C)=O)c2ccc(Br)cc2)C(=O)c2ccccc2C1=O the results were EBI2 block -2, CCR6 antag -16 and CXCR6 inh -15.
Screening COc1cccc2sc(Nc3nc(-c4ccncc4)cs3)nc12 returned APJ ag 0, EBI2 block 73*, CCR6 antag 30, CXCR6 inh 32 and APJ antagonist 19.
For O=[N+]([O-])c1ccc(Oc2ccc(C(F)(F)F)cn2)cc1 the results were APJ ag -3, EBI2 block 8, CCR6 antag 13, CXCR6 inh -11 and APJ antagonist 1.
For CC1=CN2C(=N)/C(=C/c3ccc(Sc4ccc(C)cc4)o3)C(=O)N=C2S1 the results were APJ ag -1, EBI2 block 0, CCR6 antag 63*, CXCR6 inh 34 and APJ antagonist 26.
`COc1ccc(/C(C)=N/Nc2ncc(Cl)cc2Cl)c(O)c1` gave APJ ag -1, EBI2 block 43*, CCR6 antag 22, CXCR6 inh 2 and APJ antagonist 11.
For O=S(=O)(/C(=C\c1ccc(C(F)(F)F)cc1)c1nc2ccccc2[nH]1)c1ccccc1 the results were EBI2 block 45* and CXCR6 inh 23.
`COc1ccccc1NC(=O)/C(C#N)=C/c1c(C)nn(-c2ccc(F)cc2)c1Cl` gave APJ ag 4, EBI2 block 43, CCR6 antag -2, CXCR6 inh -1 and APJ antagonist -9.
`Cc1[nH][nH]c(=O)c1C(c1c(C)[nH][nH]c1=O)c1cn(Cc2ccc(Cl)c(Cl)c2)c2ccccc12` gave EBI2 block 31, CCR6 antag 77* and CXCR6 inh 54*.
CCOc1cc(/C=C2\C(=O)ON=C2C)ccc1OCc1ccccc1 was read as APJ ag 9.7*, EBI2 block 6, CCR6 antag -19, CXCR6 inh -33 and APJ antagonist -20.
CCOC(=O)N1CCN(C(=O)CCNS(=O)(=O)c2ccccc2)CC1 was read as APJ ag 7, EBI2 block -14, CCR6 antag 7, CXCR6 inh 6 and APJ antagonist 11.
For CC1CCN(C(=O)c2cc3ccccc3c(=O)o2)CC1 the results were APJ ag 0, EBI2 block -2, CCR6 antag 7, CXCR6 inh -2 and APJ antagonist 10.
Cc1cc2c(C)nc(N/N=C/c3ccc([N+](=O)[O-])cc3)nc2o1 was read as EBI2 block 1, CCR6 antag 108* and CXCR6 inh 4.
For CCCc1[nH]nc2c1C(CCc1ccccc1)C(C#N)=C(N)O2 (stereo not drawn) the results were APJ ag -3, EBI2 block 24, CCR6 antag 18, CXCR6 inh 0 and APJ antagonist 14.
For COC(=O)CN1C(=S)N(Cc2ccccc2)C(=O)C1CC(=O)Nc1ccc(OC)cc1 (stereo not drawn) the results were APJ ag 3, EBI2 block 3, CCR6 antag 4, CXCR6 inh -10 and APJ antagonist -5.
`Cc1cc(C(=O)Nc2sccc2C(N)=O)c(C)o1` gave APJ ag -2, EBI2 block -8, CCR6 antag -2, CXCR6 inh -2 and APJ antagonist -5.
CC1=C(C(=O)OC2CCCC2)C(c2ccc(C)o2)C2=C(CC(c3cccs3)CC2=O)N1 (stereo not drawn) was read as APJ ag -3, EBI2 block 32, CCR6 antag 58*, CXCR6 inh 26 and APJ antagonist 4.
For O=C(Nc1ccc(Oc2c(F)c(F)c(F)c(F)c2F)cc1)OC1CCN2Cc3ccccc3N=C12 (stereo not drawn) the results were APJ ag 7, EBI2 block 44*, CCR6 antag -2, CXCR6 inh 3 and APJ antagonist -2.
For Cc1ccccc1Nc1c(-c2ccncc2)nc2ccc(Br)cn12 the results were APJ ag 0, EBI2 block 18, CCR6 antag 1, CXCR6 inh -1 and APJ antagonist -4.
`O=C(/C(=C/c1ccc(Cl)cc1)c1nc2ccccc2[nH]1)c1ccccc1` gave APJ ag -1, EBI2 block 50*, CCR6 antag 18, CXCR6 inh 12 and APJ antagonist 15.
COc1ccc(C(=O)/C=C/C(=O)N(CC(=O)NC2CCCCC2)Cc2cccs2)c(O)c1 was read as APJ ag -3, EBI2 block 25, CCR6 antag 92*, CXCR6 inh 72* and APJ antagonist 37.
For CCSc1ccc(-c2nn(-c3ccccc3)cc2/C=C(/C#N)C(=O)NC)cc1 the results were EBI2 block -5, CCR6 antag 4 and CXCR6 inh -4.
`CN(C)c1ccc2nc3ccc(=O)cc-3sc2c1` gave EBI2 block -4 and CXCR6 inh -1.
`CC1(C)CC(=O)C2=C(C1)N(c1ccc(F)cc1)C(=O)CC2c1cccnc1` (stereo not drawn) gave APJ ag -2, EBI2 block -11, CCR6 antag 18, CXCR6 inh 4 and APJ antagonist 11.
COc1ccc(/C=C2\N=C(SC)SC2=O)cc1OC was read as APJ ag -6, EBI2 block -4, CCR6 antag 24, CXCR6 inh 3 and APJ antagonist 7.
`Cc1ccc(OCCn2c(NC(=O)c3ccco3)nc3ccccc32)cc1` gave APJ ag -1, EBI2 block 0, CCR6 antag 29, CXCR6 inh 39* and APJ antagonist 13.
For NNc1ncnc2scc(-c3ccc(Cl)cc3)c12 the results were APJ ag 1, EBI2 block 3, CCR6 antag 6, CXCR6 inh 4 and APJ antagonist 46*.
`Cc1cc(S(=O)(=O)c2ccc(Cl)cc2)nc(S(=O)(=O)c2ccc(Cl)cc2)c1C#N` gave EBI2 block -12 and CXCR6 inh 75*.
`Cc1nc2c(-c3ccccc3)c(C)[nH]n2c(=O)c1Cc1ccccc1` gave APJ ag -3, EBI2 block 1, CCR6 antag 19, CXCR6 inh 1 and APJ antagonist 12.
Screening COc1ccc(-c2nc(=S)c3ccc4ccccc4c3[nH]2)cc1 returned EBI2 block 3, CCR6 antag 71* and CXCR6 inh 45*.
For CC(C)(C)NC(=O)C[C@H]1C[C@H](C(=O)N2CCOCC2)[C@@]2(C)c3[nH]c4cc(-c5ccco5)ccc4c3CCN2C1=O the results were EBI2 block 4, CCR6 antag 17 and CXCR6 inh 8.
